# According to ChEMBL document CHEMBL4680165, “β-Lactams with antiproliferative and antiapoptotic activity in breast and chemoresistant colon cancer cells” (Eur J Med Chem, 2020):
# Active and inactive are the calls of the source. The rule behind the calls is not given here.
# Tested on: HT-29
# Test: Antiproliferative activity against human HT-29 cells assessed as reduction in cell viability after 72 hrs by alamar blue assay
# Type: functional, cell-based
# Details: HT-29, 72 h
# How it was run: (§1)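 Cells seeded at 5 x 10^3/well (MCF-7) or 1 x 10^4/well (HT-29, HEK-293T) and treated after 24 h with serial dilutions (0.001-100 µM) in 1% v/v ethanol vehicle. Alamar Blue 10% v/v added at 72 h, then 3-5 h at 37 °C in the dark; fluorescence ex 530/em 590 nm. Viability relative to vehicle; IC50 from dose-response curves; mean of three experiments in triplicate.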
row,IC50 [nM],Structure (SMILES)
1,333,C=C(C)[C@@H]1C(=O)N(c2cc(OC)c(OC)c(OC)c2)[C@H]1c1ccc(OC)c(Br)c1
2,355,COc1ccc([C@H]2[C@H](c3ccccc3)C(=O)N2c2cc(OC)c(OC)c(OC)c2)cc1I
3,678,C=C(C)[C@@H]1C(=O)N(c2cc(OC)c(OC)c(OC)c2)[C@H]1c1ccc(OC)c(F)c1
4,64,COc1ccc([C@H]2CC(=O)N2c2cc(OC)c(OC)c(OC)c2)cc1Br
5,15,COc1ccc([C@H]2[C@H](Cl)C(=O)N2c2cc(OC)c(OC)c(OC)c2)cc1F
6,189,COc1ccc([C@H]2CC(=O)N2c2cc(OC)c(OC)c(OC)c2)cc1C
7,222,COc1ccc([C@H]2[C@H](Cl)C(=O)N2c2cc(OC)c(OC)c(OC)c2)cc1C
8,144,COc1ccc([C@H]2[C@H](Cl)C(=O)N2c2cc(OC)c(OC)c(OC)c2)cc1Cl
9,480,C=C(C)[C@@H]1C(=O)N(c2cc(OC)c(OC)c(OC)c2)[C@H]1c1ccc(OC)c(Cl)c1
10,154,COc1ccc([C@@H]2N(c3cc(OC)c(OC)c(OC)c3)C(=O)C2(Cl)Cl)cc1Cl
11,313,COc1ccc([C@H]2[C@H](Oc3ccccc3)C(=O)N2c2cc(OC)c(OC)c(OC)c2)cc1C
12,9,COc1ccc([C@H]2[C@H](O)C(=O)N2c2cc(OC)c(OC)c(OC)c2)cc1Br
13,194,COc1ccc([C@H]2[C@H](Cl)C(=O)N2c2cc(OC)c(OC)c(OC)c2)cc1Br
14,24,COc1ccc([C@H]2[C@H](c3ccccc3)C(=O)N2c2cc(OC)c(OC)c(OC)c2)cc1Cl
15,117,COc1ccc([C@@H]2N(c3cc(OC)c(OC)c(OC)c3)C(=O)C2(Cl)Cl)cc1F
16,1050,C=C(C)[C@@H]1C(=O)N(c2cc(OC)c(OC)c(OC)c2)[C@H]1c1ccc(OC)c(I)c1
17,155,COc1ccc([C@H]2[C@H](Oc3ccccc3)C(=O)N2c2cc(OC)c(OC)c(OC)c2)cc1F (relative stereo)
18,232,COc1ccc([C@H]2[C@H](Oc3ccccc3)C(=O)N2c2cc(OC)c(OC)c(OC)c2)cc1I
19,197,C=C[C@@H]1C(=O)N(c2cc(OC)c(OC)c(OC)c2)[C@H]1c1ccc(OC)c(C)c1
20,1540,COc1ccc([C@@H]2N(c3cc(OC)c(OC)c(OC)c3)C(=O)C2(Cl)Cl)cc1Br

row,Structure (SMILES),IC50 [nM]
1,COc1ccc([C@@H]2N(c3cc(OC)c(OC)c(OC)c3)C(=O)C2(Cl)Cl)cc1C,319

# Tested on: not listed separately
# Test: Selectivity index, ratio of IC50 for human MCF7 cells to IC50 for human HT-29 cells assessed as reduction in cell viability after 72 hrs by alamar blue assay
# Type: functional
# Details: not given
row,Structure (SMILES),Ratio IC50
1,C=C(C)[C@@H]1C(=O)N(c2cc(OC)c(OC)c(OC)c2)[C@H]1c1ccc(OC)c(Br)c1,0.83
2,COc1ccc([C@H]2[C@H](c3ccccc3)C(=O)N2c2cc(OC)c(OC)c(OC)c2)cc1I,1.83
3,COc1ccc([C@@H]2N(c3cc(OC)c(OC)c(OC)c3)C(=O)C2(Cl)Cl)cc1C,2.34
4,C=C(C)[C@@H]1C(=O)N(c2cc(OC)c(OC)c(OC)c2)[C@H]1c1ccc(OC)c(F)c1,0.48
5,COc1ccc([C@H]2CC(=O)N2c2cc(OC)c(OC)c(OC)c2)cc1Br,0.94
6,COc1ccc([C@H]2CC(=O)N2c2cc(OC)c(OC)c(OC)c2)cc1C,1.68
7,COc1ccc([C@H]2[C@H](Cl)C(=O)N2c2cc(OC)c(OC)c(OC)c2)cc1C,1.95
8,COc1ccc([C@H]2[C@H](Cl)C(=O)N2c2cc(OC)c(OC)c(OC)c2)cc1Cl,0.63
9,C=C(C)[C@@H]1C(=O)N(c2cc(OC)c(OC)c(OC)c2)[C@H]1c1ccc(OC)c(Cl)c1,0.56
10,COc1ccc([C@@H]2N(c3cc(OC)c(OC)c(OC)c3)C(=O)C2(Cl)Cl)cc1Cl,0.91
11,COc1ccc([C@H]2[C@H](Oc3ccccc3)C(=O)N2c2cc(OC)c(OC)c(OC)c2)cc1C,7.14
12,COc1ccc([C@H]2[C@H](O)C(=O)N2c2cc(OC)c(OC)c(OC)c2)cc1Br,4.89
13,COc1ccc([C@H]2[C@H](Cl)C(=O)N2c2cc(OC)c(OC)c(OC)c2)cc1Br,3.12
14,COc1ccc([C@H]2[C@H](c3ccccc3)C(=O)N2c2cc(OC)c(OC)c(OC)c2)cc1Cl,9.58
15,COc1ccc([C@@H]2N(c3cc(OC)c(OC)c(OC)c3)C(=O)C2(Cl)Cl)cc1F,1.48
16,C=C(C)[C@@H]1C(=O)N(c2cc(OC)c(OC)c(OC)c2)[C@H]1c1ccc(OC)c(I)c1,1.29
17,COc1ccc([C@H]2[C@H](Oc3ccccc3)C(=O)N2c2cc(OC)c(OC)c(OC)c2)cc1F (relative stereo),0.47
18,COc1ccc([C@H]2[C@H](Oc3ccccc3)C(=O)N2c2cc(OC)c(OC)c(OC)c2)cc1I,0.9
19,C=C[C@@H]1C(=O)N(c2cc(OC)c(OC)c(OC)c2)[C@H]1c1ccc(OC)c(C)c1,1.67
20,COc1ccc([C@@H]2N(c3cc(OC)c(OC)c(OC)c3)C(=O)C2(Cl)Cl)cc1Br,0.73

# Tested on: MCF7
# Test: Antiproliferative activity against human MCF7 cells assessed as reduction in cell viability after 72 hrs by alamar blue assay
# Type: functional, cell-based
# Details: MCF7, 72 h
# How it was run: as §1
row,IC50 [nM],Structure (SMILES)
1,284,C=C(C)[C@@H]1C(=O)N(c2cc(OC)c(OC)c(OC)c2)[C@H]1c1ccc(OC)c(Br)c1
2,648,COc1ccc([C@H]2[C@H](c3ccccc3)C(=O)N2c2cc(OC)c(OC)c(OC)c2)cc1I
3,323,C=C(C)[C@@H]1C(=O)N(c2cc(OC)c(OC)c(OC)c2)[C@H]1c1ccc(OC)c(F)c1
4,60,COc1ccc([C@H]2CC(=O)N2c2cc(OC)c(OC)c(OC)c2)cc1Br
5,40,COc1ccc([C@H]2[C@H](Cl)C(=O)N2c2cc(OC)c(OC)c(OC)c2)cc1F
6,317,COc1ccc([C@H]2CC(=O)N2c2cc(OC)c(OC)c(OC)c2)cc1C
7,433,COc1ccc([C@H]2[C@H](Cl)C(=O)N2c2cc(OC)c(OC)c(OC)c2)cc1C
8,91,COc1ccc([C@H]2[C@H](Cl)C(=O)N2c2cc(OC)c(OC)c(OC)c2)cc1Cl
9,270,C=C(C)[C@@H]1C(=O)N(c2cc(OC)c(OC)c(OC)c2)[C@H]1c1ccc(OC)c(Cl)c1
10,140,COc1ccc([C@@H]2N(c3cc(OC)c(OC)c(OC)c3)C(=O)C2(Cl)Cl)cc1Cl
11,2240,COc1ccc([C@H]2[C@H](Oc3ccccc3)C(=O)N2c2cc(OC)c(OC)c(OC)c2)cc1C
12,44,COc1ccc([C@H]2[C@H](O)C(=O)N2c2cc(OC)c(OC)c(OC)c2)cc1Br
13,603,COc1ccc([C@H]2[C@H](Cl)C(=O)N2c2cc(OC)c(OC)c(OC)c2)cc1Br
14,230,COc1ccc([C@H]2[C@H](c3ccccc3)C(=O)N2c2cc(OC)c(OC)c(OC)c2)cc1Cl
15,173,COc1ccc([C@@H]2N(c3cc(OC)c(OC)c(OC)c3)C(=O)C2(Cl)Cl)cc1F
16,1350,C=C(C)[C@@H]1C(=O)N(c2cc(OC)c(OC)c(OC)c2)[C@H]1c1ccc(OC)c(I)c1
17,73,COc1ccc([C@H]2[C@H](Oc3ccccc3)C(=O)N2c2cc(OC)c(OC)c(OC)c2)cc1F (relative stereo)
18,208,COc1ccc([C@H]2[C@H](Oc3ccccc3)C(=O)N2c2cc(OC)c(OC)c(OC)c2)cc1I
19,328,C=C[C@@H]1C(=O)N(c2cc(OC)c(OC)c(OC)c2)[C@H]1c1ccc(OC)c(C)c1
20,1120,COc1ccc([C@@H]2N(c3cc(OC)c(OC)c(OC)c3)C(=O)C2(Cl)Cl)cc1Br

row,Structure (SMILES),IC50 [nM]
1,COc1ccc([C@@H]2N(c3cc(OC)c(OC)c(OC)c3)C(=O)C2(Cl)Cl)cc1C,747

# Tested on: not listed separately
# Test: Half life of the compound in phosphate buffer at pH 9 by HPLC analysis
# Type: physicochemical
# Details: not given
# How it was run: (§2)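 Compound stock was 1 mg/mL in mobile phase; 30 µL was diluted into 1 mL phosphate buffer (pH 4, 7.4 or 9) and held at 37 °C. Samples were taken at 0, 5, 30 and 60 min, then hourly to 24 h. Analysis was reverse-phase C18 HPLC with acetonitrile/water mobile phase at 1 mL/min and detection at 254 nm.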
row,half-life [h],Structure (SMILES)
1,5,COc1ccc([C@H]2[C@H](c3ccccc3)C(=O)N2c2cc(OC)c(OC)c(OC)c2)cc1I

# Tested on: not listed separately
# Test: Half life of the compound in phosphate buffer at pH 4 by HPLC analysis
# Type: physicochemical
# Details: not given
# How it was run: as §2
row,half-life [h],Structure (SMILES)
1,15,COc1ccc([C@H]2[C@H](c3ccccc3)C(=O)N2c2cc(OC)c(OC)c(OC)c2)cc1I

# Tested on: not listed separately
# Test: Half life of the compound in phosphate buffer at pH 7.4 by HPLC analysis
# Type: physicochemical
# Details: not given
# How it was run: as §2
row,half-life [h],Structure (SMILES)
1,14,COc1ccc([C@H]2[C@H](c3ccccc3)C(=O)N2c2cc(OC)c(OC)c(OC)c2)cc1I

# Organism: Bos taurus
# Test: Inhibition of bovine brain tubulin polymerization at 10 uM measured at 30 sec interval for 30 mins in presence of GTP by turbidimetry-based spectrophotometric method
# Details: not given
row,Structure (SMILES),inhibition
1,COc1ccc([C@H]2[C@H](O)C(=O)N2c2cc(OC)c(OC)c(OC)c2)cc1Br,Active
